A3A deaminase: APOBEC3A ssDNA deaminase inhibitors, primary screen, selectivity assay for APOBEC3G inhibitor project, biochemical, FAM/TAMRA oligo cleavage fluorescence | recombinant A3A, FAM/TAMRA ssDNA deamination fluorescence | inhibition, % at 20 µM | hit rate 0.41% among 330,000 | AID 493011, 2011;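 active means at least 40% inhibition at 20 µM here, with at most 30% in a related deaminase screen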
Target sequence (P31941 whole entry, looked up): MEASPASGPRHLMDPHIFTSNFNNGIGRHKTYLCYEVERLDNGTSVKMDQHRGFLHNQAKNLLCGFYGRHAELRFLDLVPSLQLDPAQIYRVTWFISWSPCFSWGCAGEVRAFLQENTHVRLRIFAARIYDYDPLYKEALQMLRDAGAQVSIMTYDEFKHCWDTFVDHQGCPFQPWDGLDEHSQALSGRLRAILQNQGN
PfG6PD inh: PfG6PD enzyme inhibitors, primary screen, biochemical, fluorescence intensity, uHTS; PfGluPho enzyme, NADPH resazurin-diaphorase fluorescence; glucose-6-phosphate dehydrogenase-6-phosphogluconolactonase (Plasmodium falciparum 3D7); AID 504690, 2011; hit rate 0.78% among 350,000; inhibition, % at 20 µM;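 active means inhibition reaching at least a set limit at 20 µM in the primary screen, cut at about 59% in these data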
HKDC1 inh: HKDC1 hexokinase inhibitors, primary screen, biochemical, fluorescence, uHTS | Q2TB90 | recombinant HKDC1, G6PDH/diaphorase resazurin coupled fluorescence | inhibition, % at 20 µM | hit rate 0.16% among 340,000;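 active means inhibition above about 35% when tested at 20 µM, limit read from the data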
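Material: recombinant HKDC1 hexokinase; Amount: HKDC1 at 5 µg/mL; Medium: Tris pH 8.0 buffer with MgCl2, Tween-20, BSA, BME; Schedule: 90 min reaction incubation at room temperature, dark; Technique: coupled resazurin fluorescence, excitation 525 nm, emission 613 nm.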
A3G deaminase: APOBEC3G DNA deaminase inhibitors, primary screen, biochemical, fluorescence, single-stranded DNA substrate, uHTS; DNA dC->dU-editing enzyme APOBEC-3G (Homo sapiens), Q9HC16; recombinant A3G, ssDNA deamination FAM/TAMRA fluorescence; inhibition, % at 20 µM; hit rate 0.28% among 330,000;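 active means inhibition of at least 40% at 20 µM, with no more than 30% in the related APOBEC3A deaminase screen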
Target sequence (Q9HC16 whole entry, looked up): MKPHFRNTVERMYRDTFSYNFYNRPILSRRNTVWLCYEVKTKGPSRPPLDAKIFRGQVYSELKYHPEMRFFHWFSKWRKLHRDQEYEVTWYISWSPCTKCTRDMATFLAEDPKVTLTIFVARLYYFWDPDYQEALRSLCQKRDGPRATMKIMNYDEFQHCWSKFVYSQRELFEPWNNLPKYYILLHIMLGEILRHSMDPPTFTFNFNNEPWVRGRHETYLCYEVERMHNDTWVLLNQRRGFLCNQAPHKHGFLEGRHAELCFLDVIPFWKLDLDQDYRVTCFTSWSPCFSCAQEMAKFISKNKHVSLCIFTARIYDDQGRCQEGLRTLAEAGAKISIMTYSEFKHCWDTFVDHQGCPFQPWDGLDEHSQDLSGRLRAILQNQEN
hiPSC survival: enhancers of single-cell hiPSC survival, primary screen, ATPlite luminescence; hit rate 0.044% among 360,000; 100% = ROCK inhibitor wells, 0% = DMSO; survival enhancement, % at 20 µM; in the data active means survival enhancement above about 18%;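 further: cells exposed to compounds for 16 hours before the ATP read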
PfGluPho conf: PfG6PD inhibitors, hit retest, confirmation, biochemical, fluorescence intensity, single concentration. shares compounds with PfG6PD inh. recombinant PfGluPho, NADPH-diaphorase-resazurin fluorescence. inhibition, % at 20 µM. hit rate 34% among 2,400. AID 504753, 2011;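 active means inhibition of at least 50% at 20 µM in any single replicate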
Diaph ctr 10uM: diaphorase inhibitors and chemical oxidizers, confirmation, counter-screen for P. falciparum G6PD inhibitor project, biochemical, fluorescence intensity, 10 µM NADPH; shares compounds with PfG6PD inh; diaphorase-coupled resazurin reduction, NADPH 10 uM; inhibition, % at 20 µM; hit rate 39% among 820; AID 504862, 2011;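 active means average inhibition reaching 50% or more with the compound at 20 µM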;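 further: resorufin red fluorescence formed as diaphorase reduces resazurin using NADPH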
Diaph ctr 30uM: diaphorase inhibitors and chemical oxidizers, confirmation, counter-screen for P. falciparum G6PD inhibitor project, biochemical, fluorescence intensity, 30 µM NADPH | inhibition, % at 20 µM | Diaphorase/resazurin coupled assay, resorufin fluorescence | AID 504863, 2011 | hit rate 29% among 820 | shares compounds with PfG6PD inh;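 active means inhibition averaging 50% or more, tested at 20 µM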
Large screens that a line does not name were inactive (follow-up assays come after a bar, where shown). Most compounds without a hit are left out; they make up all but 1.4% or so of the library.

Cc1ccc2nc(-c3ccccc3)cn2c1	PfG6PD inh 79 | PfGluPho conf inactive
CCOc1ccccc1/C=N/NC(=O)Cc1csc(Nc2cccc(C(F)(F)F)c2)n1	PfG6PD inh 69.5 | PfGluPho conf inactive
CNC(=O)Cn1ncc2c(C)n(Cc3ccc(C)cc3)c(C)c2c1=O	none
CC(=O)c1ccc(NC(=S)NCCc2ccc(S(N)(=O)=O)cc2)cc1	none
Cc1cc(C)c(C#N)c(Cl)n1	none
COc1ccc(C2=CC3=C(Br)C(=O)C(C)(OC(=O)c4ccc(Cl)nc4)C(=O)C3=CO2)cc1 (stereo not drawn)	none (no result: hiPSC survival)
CCN1CCN(c2ccc(S(=O)(=O)N3CCCCC3)cc2NC(=O)COc2ccccc2)CC1	none
COc1ccc(/C=N/Nc2nncn2N)cc1Br	PfG6PD inh 79.3 | PfGluPho conf inactive
CN(C)/N=C1\CCS(=O)(=O)c2sccc21	none
O=S(=O)(c1ccccc1)N1CCN=C1SCc1ccccc1Cl	PfG6PD inh 77.7 | PfGluPho conf inactive
CCOc1ccc(C(C)NC(=O)c2cccs2)cc1OCC (stereo not drawn)	none
CC(=O)SC(C[N+](=O)[O-])c1cn(C(C)=O)c2ccccc12 (stereo not drawn)	PfG6PD inh 63
N#Cc1c(N)nc2c(c1-c1cccnc1)CCCCC2	none
COc1ccc(-n2sc3ccccc3c2=O)cc1	PfG6PD inh 125 (no result: A3A deaminase, HKDC1 inh, A3G deaminase) | PfGluPho conf 109 | Diaph ctr 10uM inactive | Diaph ctr 30uM inactive
O=C(N/N=C/c1ccncc1)c1cccs1	none
CCOC(=O)c1nc(NCc2ccccc2)sc1C	PfG6PD inh 68.2 | PfGluPho conf inactive
S=C(NCc1ccco1)NCc1ccco1	PfG6PD inh 79 (no result: A3A deaminase, A3G deaminase) | PfGluPho conf inactive
CC(C)c1ccc(NC(=O)c2ccc(Br)o2)cc1	PfG6PD inh 80.9 | PfGluPho conf inactive
Cc1ccc(/C=C/C(=O)OCC(=O)c2ccc3c(c2)NC(=O)CO3)o1	PfG6PD inh 70.6 | PfGluPho conf inactive
CCOC(=O)c1c(C)[nH]c(C)c1C(=O)COC(=O)c1cccs1	PfG6PD inh 59.6 | PfGluPho conf inactive
CN(CC(=O)Nc1ccc(Cl)c(Cl)c1)C(=O)C1CCCC1	none
O=C(Cn1cc(COc2ccc(Br)cc2[N+](=O)[O-])nn1)c1ccc(O)cc1	none (no result: A3A deaminase, A3G deaminase)
CN(C)C(=O)c1cc2c(c(-c3cccc(-c4ccccc4F)c3)n1)[C@@H](CCO)N(S(C)(=O)=O)C2	none (no result: A3A deaminase, PfG6PD inh, HKDC1 inh, A3G deaminase)
COc1ccc(-n2cc(C(=O)O)c3ccccc3c2=O)cc1	none
COc1ccc(C(=O)c2ccc3oc(-c4ccc(OC)cc4)c(-c4ccc(O)cc4)c3c2)cc1	none
COC(=O)[C@]1(C)N[C@H](CN(C)C(C)=O)[C@@H]2C(=O)N(Cc3ccccc3)C(=O)[C@@H]21	none
Cc1ccc[n+](C2C(c3ccc([N+](=O)[O-])cc3)C(C#N)=C([S-])NC2(O)C2CC2)c1 (stereo not drawn)	none
COc1ccc(OC)c(/C=N/NC(=O)CNC(=O)c2cccc3ccccc23)c1	PfG6PD inh 98.7 | PfGluPho conf 73.9 | Diaph ctr 10uM 63.4 | Diaph ctr 30uM 61.7
O=C1C(=NO)CCc2ccccc21	PfG6PD inh 61.6 (no result: A3A deaminase, A3G deaminase) | PfGluPho conf inactive
CCCC(=O)Nc1sc(Cc2ccccc2)c(C)c1C(N)=O	PfG6PD inh 59.1 | PfGluPho conf inactive
CC(C)(C)c1ccc(S(=O)(=O)NC(=O)C2(C)CCN2C(=O)CC2CCCCC2)cc1 (stereo not drawn)	none (no result: A3A deaminase, PfG6PD inh, HKDC1 inh, A3G deaminase)
Cc1ccc2nc(-c3ccc(-c4ccccn4)s3)cn2c1	PfG6PD inh 65 | PfGluPho conf inactive
CCOc1ccccc1N(CC(=O)N/N=C/c1cc(Br)ccc1OC)S(C)(=O)=O	PfG6PD inh 117.9 | PfGluPho conf 72.4 | Diaph ctr 10uM 70.5 | Diaph ctr 30uM 55.9
COc1ccc(CCCC(=O)NCC(=O)N/N=C/c2cc(Cl)ccc2OC)cc1	PfG6PD inh 82.8 | PfGluPho conf 55.4 | Diaph ctr 10uM 59.1 | Diaph ctr 30uM 53.3
CN(CC(=O)Nc1ccc(Cl)c(Cl)c1)C(=O)C1CCC1	PfG6PD inh 75.1 | PfGluPho conf inactive
CCc1cc(-c2n[nH]c(C)c2-c2nc(C)cs2)c(O)cc1OC	PfG6PD inh 68.6 | PfGluPho conf inactive
O=C(COC(=O)CCC(=O)c1cccs1)Nc1ccccc1C(F)(F)F	none
O=C(Nc1ccc2nc(-c3ccc(Br)o3)[nH]c2c1)c1ccco1	PfG6PD inh 69.7 | PfGluPho conf inactive
O=C(Nc1cccc(C(=O)Nc2cccc(Br)c2)c1)c1ccccc1	none
CCN(C(=O)COC(=O)CSc1ccc([N+](=O)[O-])cc1)C1CCS(=O)(=O)C1 (stereo not drawn)	PfG6PD inh 59.8 | PfGluPho conf inactive
Cc1ccc(S(=O)(=O)c2nnn3c2nc(N2CCCCC2)c2ccccc23)cc1	PfG6PD inh 72.2 | PfGluPho conf inactive
O=C1c2cccc(NCCNCCO)c2C(=O)c2cccc(NCCNCCO)c21	none (no result: A3A deaminase, A3G deaminase)
O=C(Nc1ccc(SC(F)F)cc1)C12CCC(CC1)C2	PfG6PD inh 72.3 | PfGluPho conf inactive
CCC(C)N1CCC2(CC1)N=c1c(c3c4c5c(C)c(O)c3c(O)c1=NC(=O)C(C)=CC=C[C@H](C)[C@H](O)[C@@H](C)[C@@H](O)[C@@H](C)[C@H](OC(C)=O)[C@H](C)[C@@H](OC)C=CO[C@@](C)(O5)C4=O)N2 (stereo partly drawn)	none
CCN1CCN(c2ccc(S(=O)(=O)N3CCCCC3)cc2NC(=O)c2cccc(F)c2)CC1	none
COc1ccc(C2C(Oc3ccccc3)C(=O)N2c2cc(C)ccc2C)cc1OC (stereo not drawn)	none
Cc1ccc(/C=C/C(=O)Nc2ccc([N+](=O)[O-])cc2)o1	PfG6PD inh 88.0 | PfGluPho conf inactive
COc1ncnc2c1ncn2CCCN1CCN(C(=O)C2CC2)CC1	none (no result: A3A deaminase, HKDC1 inh, A3G deaminase)
Cc1ccc(S(=O)(=O)N2CCOCC2)cc1NC(=O)CN1CCN(c2ccc(O)cc2)CC1	PfG6PD inh 64.7 | PfGluPho conf inactive
COc1ccc(Br)cc1C1CC(=O)N2CN(C)CSC2=C1C#N (stereo not drawn)	PfG6PD inh 65.2 | PfGluPho conf inactive
Nc1cccc(-c2nc3ccc(C(=O)c4ccccc4)cc3[nH]2)c1	PfG6PD inh 62 | PfGluPho conf inactive
